Compound activity deposited in PubChem by SRMLSC.
HUVEC inhibit = inhibitors of HUVEC proliferation, primary screen, cell-based, 384-well; actives 1.1% (n = 86,000); CellTiter-Glo luminescence, 72 h; stronger effect = lower value; viability, % at 10 µM (by protocol);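 active = viability at or below 30%; inactive = viability above 30%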
H69AR inhibit = proliferation blockers of H69AR lung cancer cells, primary screen, cell-based, human, 86K library. H69AR lung tumor viability, ATP luminescence, 72 h; stronger effect = lower value. viability, % at 10 µM. actives 6% (n = 85,000). AID 598, 2007;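 active = viability at or below 40%; inactive = viability above 40%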;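 note: multidrug resistant small cell line overexpressing MRP-1 efflux transporter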
Fibroblast inh = antiproliferative effect on LL 47 fibroblasts – human, LL 47 cells, CellTiter-Glo luminescence, primary screen | AID 719, 2007 | actives 1.1% (n = 85,000) | LL 47 human lung fibroblast viability, ATP luminescence; stronger effect = lower value | viability, % at 10 µM;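 active = viability at or below 50% in the single dose screen; inactive = viability above 50%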;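 note: compound exposure lasted 72 h before the ATP readout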
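Test system: LL 47 human lung fibroblasts; Quantity: 1,150 cells/well; Buffer or medium: IMEM plus 15% FBS; Dosing: tenfold compound dosing solution, DMSO at 0.1%; Timing: overnight cell rest, 72 h compound treatment at 37 °C; Detection: ATP-based CellTiter-Glo luminescent readout; Read-out basis: viability percentage against median untreated-cell control; Controls: cell-only wells, no compound.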
PTEN del growth = growth suppression of PTEN-null HCT116, primary screen, cell-based, CellTiter-Glo | viability, % at 10 µM | actives 1.2% (n = 140,000) | HCT116 PTEN-null viability, 60 h; stronger effect = lower value;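 active = viability at or below a set limit, 4 SD under the median of all tested compounds, cut at about 3.7% in these data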;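 note: PTEN knockout HCT116 line with beta catenin targeted HCT116 as companion control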
bCat KO growth = primary screen for growth suppressors in beta-catenin knockout HCT116 cells (colon tumor, human); HCT116 beta-catenin knockout viability, CellTiter-Glo, 60 h; stronger effect = lower value; viability, % at 10 µM; actives 1.5% (n = 140,000); AID 818, 2007;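 active = viability at or under a set limit, the compound median less 4 SD, cut at about 6% in these data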
Numbers stand for hits; n = inactive; x = not tested or not shown. The full list was thinned out, with hits kept by preference.

SMILES	HUVEC inhibit	H69AR inhibit	Fibroblast inh	PTEN del growth	bCat KO growth
O=c1/c(=C\c2cccn2-c2ccccc2)sc2nc3ccccc3n12	n	28	n	n	n
O=C(/C=C/c1ccccc1)CC(O)(c1ccccc1)C(F)(F)C(F)F (configuration not stated)	5.3	1.3	32	x	2.8
O=C(c1cccn2c(=O)c3cc(Br)ccc3nc12)N1CCN(c2ccccn2)CC1	n	n	n	n	n
Cc1ccc2nc(NCCO)nc(-c3ccccc3)c2c1	n	25	n	n	n
Cc1ccc2nc(-c3cccc(NS(C)(=O)=O)c3)cc(-c3ccccc3)c2c1	x	x	x	n	n
CC(=O)Nc1ccc(N(CC(O)Cn2c3ccccc3c3ccccc32)S(=O)(=O)c2ccc(C)cc2)cc1 (configuration not stated)	x	x	x	n	n
O=C(/C=C/c1ccccc1)N/C(=C/c1ccccc1)C(=O)N1CCCCC1	x	x	x	n	n
CC(=O)Nc1ccc2c(c1)nc(CCN1CCN(C)CC1)n2C	n	n	n	n	n
O=C(Nc1ccc(Br)cn1)c1ccc2nccnc2c1	n	34	n	x	x
CCOC(=O)/C=c1\s/c(=C\c2ccc3c(c2)OCCO3)c(=O)n1CC(=O)NCC1CCCO1 (configuration not stated)	n	n	n	n	n
COc1ccc(/C=N/Nc2snc(SC)c2C#N)cc1OC	n	n	n	n	n
Cc1ccccc1-c1noc(-c2ccc(O)cc2)n1	n	15.2	n	n	n
COc1ccccc1C(C)NC(=O)c1ccc(C)o1 (configuration not stated)	n	26.0	n	n	n
COc1ccc(-c2cn3c(C)c(C(=O)N4CCc5ccccc5C4)sc3n2)cc1	n	22	n	x	x
O=C(CSc1nnc(-c2ccccc2O)o1)Oc1ccc(OCc2ccccc2)cc1	n	27.0	n	n	n
Cc1nn(-c2ccccc2)c2c1C1(C(=O)N3c4c(cccc41)C(C)CC3(C)C)C(C#N)=C(N)O2 (configuration not stated)	n	38.7	n	n	n
CCOC(=O)C1=C(c2ccccc2)Nc2ncnn2C1c1cc(OC)ccc1OC (configuration not stated)	n	39	n	n	n
CN(C)S(=O)(=O)c1ccc(C(=O)Nc2nc(-c3cc4ccccc4o3)cs2)cc1	x	x	x	n	n
COc1cccc2c1C(=O)c1c(O)c3c(c(O)c1C2=O)C[C@@](O)(C(=O)CO)C[C@@H]3O[C@H]1C[C@H](N)[C@H](O)[C@H](C)O1	x	x	x	n	4.1
Cc1ccc(N(CC(O)CON=C2c3ccccc3-c3ccccc32)S(C)(=O)=O)cc1 (configuration not stated)	n	15.1	n	n	n
CCCCn1c(=O)nc2n(-c3ccc(Cl)cc3)c3ccccc3cc-2c1=O	x	x	x	n	n
COc1ccc(C(C[N+](=O)[O-])c2c(C)[nH]c3ccccc23)cc1OC (configuration not stated)	x	x	x	n	n
CCn1cc(CNC(=O)c2cc(-c3cc(OC)ccc3OC)nc3ccccc23)c(C)n1	x	x	x	n	n
COc1ccc(-c2cc3ccccc3oc2=O)cc1NC(=O)c1ccc(Br)o1	n	32	n	n	n
Cc1ccc(N(CC(O)Cn2c3ccccc3c3ccccc32)S(C)(=O)=O)cc1 (configuration not stated)	n	31.5	n	n	n
SMILES	HUVEC inhibit	H69AR inhibit	Fibroblast inh	PTEN del growth	bCat KO growth
Clc1ccc(C2=C3CCCCn4c(-c5ccccc5)c[n+](c43)C2)cc1	18	36	42	n	n
Cc1nn(Cc2c(F)c(F)c(F)c(F)c2F)c(C)c1NC(=O)c1ccc(COc2ccc(Cl)cc2Cl)o1	x	x	x	n	4.7
Cc1cc(Nc2cccc(F)c2)nc(NCc2ccccc2)n1	x	x	x	1.4	2.9
COc1c(OC(C)=O)ccc(/C=C/c2ccc3cccc(OC)c3n2)c1[N+](=O)[O-]	x	x	x	n	n
Cc1ccc(C(=O)c2c[nH]c3c(F)cc(F)cc3c2=O)cc1	x	x	x	n	n
CC(C)Cn1c(=O)c(C(=O)NCc2ccccn2)c(O)c2ccccc21	n	29	n	n	n
Cc1ccc(C(=O)NC(=S)Nc2ccc(NC(=O)c3cccs3)cc2)cc1[N+](=O)[O-]	x	x	x	n	n
COC(=O)c1sccc1NC(=O)COc1ccc(Cl)cc1Cl	x	x	x	n	n
Clc1ccc(-n2ncc3c(NCc4ccco4)ncnc32)cc1	n	11.7	n	n	n
O=C(CNC(=O)c1ccc(Cl)cc1)NCC(F)(F)F	x	x	x	n	n
CCOc1cc(/C=C2/C(=N)N3C=CSC3=NC2=O)ccc1OCCCOc1ccccc1C	17.8	6.5	32.5	n	n
O=c1[nH]c2cc3c(cc2cc1C(c1nnnn1Cc1ccccc1)N1CCCc2ccccc21)OCO3 (configuration not stated)	n	21	n	n	n
Cc1ccc(C2=CC(c3cccs3)n3nnnc3N2)cc1 (configuration not stated)	x	x	x	n	n
Cn1c(CCN2CCN(c3ccc(F)cc3)CC2)nc2cc(NC(=O)c3ccco3)ccc21	n	n	n	n	n
COCCn1c(=NC(=O)/C=C/c2ccccc2)sc2cc(NC(C)=O)ccc21	x	x	x	n	n
CCOC(=O)C(C(=O)OCC)C(C(=O)OCC)N1CCOCC1 (configuration not stated)	2.9	0.7	1.9	1.7	1.2
CC(C)c1onc(C(=O)NCc2ccccc2)c1[N+](=O)[O-]	x	x	x	n	n
COc1cc2c(=O)n(-c3ccc(C)cc3)c(=O)n(CC(=O)c3ccc4c(c3)OCO4)c2cc1OC	n	n	n	n	n
O=C(Nc1ccc2nc(-c3ccco3)c(-c3ccco3)nc2c1)N1CCCCCC1	x	x	x	n	n
Cc1csc(NC(=O)c2cc(-c3ccccc3)nc3ccccc23)n1	x	x	x	n	n
CCCc1nc(SCC(=O)NCc2ccc3c(c2)OCO3)c2c(=O)n(C)c(=O)n(C)c2n1	n	13	n	x	x
Cc1cccc(-n2c(CNC(=O)c3ccc(S(=O)(=O)N(C)C)cc3)nnc2SCC(=O)Nc2ccc(F)cc2)c1	x	x	x	n	n
Cc1ccc(-c2nn(-c3ccccc3)c3[nH]c(=O)c(CNCc4ccccc4)cc23)cc1	4.8	n	n	n	3.5
CC(=O)c1ccc(S(=O)(=O)N(Cc2cc3cc4c(cc3[nH]c2=O)OCCO4)CC2CCCO2)cc1 (configuration not stated)	n	n	n	n	n
Cc1cc2c(cc1C)CSC(c1ccc(O)cc1)SC2	n	n	n	n	n
SMILES	HUVEC inhibit	H69AR inhibit	Fibroblast inh	PTEN del growth	bCat KO growth
C=CCNC(=O)/C(C#N)=C\c1cc(Cl)c(O)c(OCC)c1	x	x	x	n	n
Cc1ccc(S(=O)(=O)N2CCN(C(=O)CSc3nc4ccccc4c(=O)[nH]3)CC2)c(C)c1	n	n	n	n	n
Cc1ccc(C(=O)/C=C/C(=O)O)cc1	x	x	x	n	n
C[N+]1=C(/C=C/Nc2ccccc2Cl)C(C)(C)c2ccccc21	x	x	x	n	n
Cc1ccc(-c2nn3c(C)nnc3s2)cc1NC(=O)c1ccc(Br)o1	n	n	n	n	n
CCOC(=O)c1c(C)[nH]c(C=O)c1Cc1cccc(Cl)c1	x	x	x	n	n
CC(=O)Nc1cccc(C(=O)/C=C/c2ccc(/C=C/C(=O)c3cccc(NC(C)=O)c3)cc2)c1	x	x	x	1.8	4.2
Cc1c(CCOC(=O)C2C3CC4CC(C3)CC2C4)sc[n+]1CC(=O)c1ccc(Br)cc1 (configuration not stated)	2.6	0.9	n	n	n
CCc1cccc2c1NC(=O)C21N2CCCC2C(C(=O)c2ccc3ccccc3c2)C12C(=O)Nc1ccccc12 (configuration not stated)	x	x	x	n	n
CN1C/C(=C/c2ccsc2)C(=O)/C(=C/c2ccsc2)C1	x	x	x	3.1	3.5
CS(=O)(=O)N(Cc1ccco1)CC(O)Cn1c2ccccc2c2ccccc21 (configuration not stated)	x	x	x	n	n
CC(C)c1nc(SCC(=O)Nc2ccc3c(c2)OCCO3)c2c(=O)n(C)c(=O)n(C)c2n1	n	31	n	n	n
Clc1ccc(-n2ncc3c(NCc4ccc5c(c4)OCO5)ncnc32)cc1	n	7.9	n	n	n
Cc1cc(NCCCn2ccnc2)n2nc(C)c(-c3ccc(Cl)cc3)c2n1	2.3	1.1	14.9	n	5.5
